Test results as given in ChEMBL document CHEMBL1153325, “Morpholine containing CB2 selective agonists” (Bioorg Med Chem Lett, 2009).
pEC50, pKi: −log10 of the molar value. Activity calls are given as the source filed them. No cut-off for these calls is given here.

Tests used:
Cannabinoid receptor 2 [1] = biological target: T1, Cannabinoid receptor 2 (Homo sapiens, UniProt P34972); experiment: Agonist activity at human CB2 receptor expressed in CHO cells assessed as inhibition of forskolin-induced cAMP release; format: functional, cell-based
T1 sequence (P34972 whole entry): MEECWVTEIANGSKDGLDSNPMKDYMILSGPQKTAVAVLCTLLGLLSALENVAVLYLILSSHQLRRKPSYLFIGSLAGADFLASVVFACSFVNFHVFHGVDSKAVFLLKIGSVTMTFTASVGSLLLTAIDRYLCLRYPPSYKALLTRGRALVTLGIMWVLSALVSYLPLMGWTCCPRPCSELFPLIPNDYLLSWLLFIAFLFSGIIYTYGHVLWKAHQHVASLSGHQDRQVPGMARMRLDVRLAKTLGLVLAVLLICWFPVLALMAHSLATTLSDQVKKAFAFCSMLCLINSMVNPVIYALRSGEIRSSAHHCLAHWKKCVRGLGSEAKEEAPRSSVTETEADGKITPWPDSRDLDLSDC
Outline: (§1)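 CHO cells stably expressing human CB2, 5000 cells/well, incubated overnight at 37 °C. Compounds added in stimulation buffer with 1 mM IBMX, 0.25% BSA and forskolin, 30 min at 37 °C. cAMP read after lysis with a commercial kit. 100% is set by forskolin-stimulated cAMP versus the level under 200 nM CP-55940. Efficacy is relative to CP-55940, which is run twice per plate. EC50 from a four-parameter logistic fit. Each compound tested in triplicate, at least three times; mean reported.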

Homo sapiens = species on record: Homo sapiens; experiment: Selectivity ratio of EC50 for human CB1 receptor to EC50 for human CB2 receptor
Outline: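 Inhibition is normalised to 200 nM CP-55940. EC50 from a four-parameter logistic fit. Each compound tested in triplicate, at least three times.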

Cannabinoid receptor 2 [2] = biological target: T1, Cannabinoid receptor 2; experiment: Agonist activity at human CB2 receptor expressed in CHO cells assessed as inhibition of forskolin-induced cAMP release relative to CP-55940; format: functional, cell-based; outline: as §1
Cannabinoid receptor 2 [3] = biological target: T1, Cannabinoid receptor 2; experiment: Displacement of [3H]Win55212 form human CB2 receptor transfected in HEK cells; format: cell-based, HEK293
Outline: (§2)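 Compounds tested at 1×10^-5 to 1×10^-10 M. Competition with [³H]-CP55940 or [³H]-Win55212 at 4 nM final. IC50 is 50% inhibition of specific binding, from a four-parameter logistic fit.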

Mus musculus [4] = experiment: Antiinflammatory activity in BALB/c mouse assessed as inhibition of zymosan-induced paw edema at 100 mg/kg, po administered 60 mins before zymosan challenge measured after 3 hrs relative to control; format: functional; set-up: scale not given: the % may be the effect or the level left
Outline: (§3)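 Male Balb/c mice, 6–10 weeks old. Compound given orally in 95% PEG400/5% Tween 80 about 60 min before 0.5% zymosan in 0.9% saline, injected dorsal metatarsally into each hind paw. Paw volume measured by water plethysmometry before challenge and 3 h after. Inhibition of swelling is relative to vehicle-dosed mice, six per group.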

Cannabinoid receptor 2 [5] = biological target: T1, Cannabinoid receptor 2; experiment: Displacement of [3H]CP-55940 form human CB2 receptor transfected in HEK cells; format: cell-based, HEK293; outline: as §2
Cannabinoid receptor 2 [6] = biological target: T1, Cannabinoid receptor 2; experiment: Inverse agonist activity at human CB2 receptor expressed in CHO cells assessed as change in forskolin-induced cAMP release; format: functional, cell-based; settings: filed as inverse agonist; outline: as §1
Cannabinoid receptor 2 [7] = biological target: T1, Cannabinoid receptor 2; experiment: Displacement of [3H]CP-55940 form human CB2 receptor transfected in HEK cells at 50 nM; format: cell-based; settings: HEK293
Mus musculus [8] = experiment: Antiinflammatory activity in BALB/c mouse assessed as inhibition of zymosan-induced paw edema at 30 mg/kg, po administered 60 mins before zymosan challenge measured after 3 hrs relative to control; format: functional; set-up: scale not given: the % may be the effect or the level left; outline: as §3

Compound | pEC50 (Cannabinoid receptor 2 [1]) | Ratio EC50 (Homo sapiens) | Efficacy (Cannabinoid receptor 2 [2]) | also measured
c1ccc(Nc2ccc(CN3CCO[C@@H](c4ccccc4)C3)cn2)cc1 | 6.85 | > 150 | 70% | –
Clc1ccccc1-c1ccc(CN2CCO[C@@H](c3ccccc3)C2)cc1 | 7.60 | 306 | 51% | –
c1ccc(Nc2ccc(CN3CCO[C@@H](c4ccccc4)C3)cc2)cc1 | 6.21 | > 30 | 60% | –
Clc1ccc(Nc2ccc(CN3CCO[C@@H](c4ccccc4)C3)cn2)c(Cl)c1 | 8.00 | > 2000 | 100% | pKi (Cannabinoid receptor 2 [3]): 5.58; Activity (Mus musculus [4]): 85%; pKi (Cannabinoid receptor 2 [5]): < 5.00
Clc1cccc(Nc2ccc(CN3CCO[C@@H](c4ccccc4)C3)cn2)c1 | 6.70 | > 100 | 80% | –
CC(C)c1ccc(Nc2ccc(CN3CCO[C@@H](c4ccccc4)C3)cn2)cc1 | < 4.70 | – | – | –
Cc1ccc(Cl)c(-c2ccc(CN3CCO[C@@H](c4ccccc4)C3)cc2)c1 | 8.52 | 781 | 73% | –
COc1ccc(Nc2ccc(CN3CCO[C@@H](c4ccccc4)C3)cn2)cc1 | 7.19 | > 310 | 90% | –
FC(F)(F)c1ccccc1-c1ccc(CN2CCO[C@H](c3ccccc3)C2)cc1 | – | – | – | Activity (Cannabinoid receptor 2 [6]): Inverse agonist
FC(F)(F)c1ccccc1-c1ccc(CN2CCO[C@@H](c3ccccc3)C2)cc1 | 7.40 | 250 | 50% | –
Fc1ccc(Nc2ccc(CN3CCO[C@@H](c4ccccc4)C3)cn2)cc1 | 7.46 | – | 70% | –
N#Cc1ccccc1-c1ccc(CN2CCO[C@@H](c3ccccc3)C2)cc1 | 8.52 | 715 | 56% | –
CN(C)c1ccc(Nc2ccc(CN3CCO[C@@H](c4ccccc4)C3)cn2)cc1 | < 4.70 | – | – | –
Cc1ccc(Nc2ccc(CN3CCO[C@@H](c4ccccc4)C3)cn2)cc1 | 7.00 | > 200 | 80% | –
Clc1ccc(Nc2ccc(CN3CCO[C@@H](c4ccccc4)C3)cn2)cc1 | 7.52 | > 670 | 80% | –
CN(Cc1ccc(-c2ccccc2C(F)(F)F)cc1)CC(O)c1ccccc1 (racemic) | 8.70 | 120 | 95% | Activity (Cannabinoid receptor 2 [7]): Active
Clc1cccc(-c2ccc(CN3CCO[C@@H](c4ccccc4)C3)cc2)c1Cl | 8.22 | 960 | 77% | pKi (Cannabinoid receptor 2 [3]): 6.98; Activity (Mus musculus [8]): 54%; pKi (Cannabinoid receptor 2 [5]): 6.51
FC(F)(F)c1ccccc1-c1ccc(CN2CCCC(c3ccccc3)C2)cc1 (racemic) | 7.52 | 195 | 57% | –
FC(F)(F)c1ccccc1-c1ccc(CN2CCOC(c3ccccc3)C2)cc1 (racemic) | 6.48 | > 60 | 50% | –
Clc1cccc(Nc2ccc(CN3CCO[C@@H](c4ccccc4)C3)cn2)c1Cl | 5.80 | > 10 | 70% | –
Clc1ccccc1Nc1ccc(CN2CCO[C@@H](c3ccccc3)C2)cn1 | 7.52 | 250 | 80% | –
c1ccc(Oc2ccc(CN3CCO[C@@H](c4ccccc4)C3)cc2)cc1 | 4.82 | – | 100% | –
c1ccc(-c2ccc(Nc3ccc(CN4CCO[C@@H](c5ccccc5)C4)cn3)cc2)cc1 | < 4.70 | – | – | –
O=C(NCC1CCOCC1)c1cnc(Nc2ccc(Cl)cc2Cl)nc1C(F)(F)F [GW842166X] | 6.46 | > 60 | 90% | pKi (Cannabinoid receptor 2 [3]): < 5.00; pKi (Cannabinoid receptor 2 [5]): < 5.30
Clc1ccc(Nc2ccc(CN3CCO[C@@H](c4ccccc4)C3)cn2)cc1Cl | 7.30 | > 400 | 80% | –
